The list is not random: actives were taken first. Their share in the collection is about 4.7%.
aSyn UTR inh: MLPCN primary screen, SNCA 5' untranslated region; 0.82% of 300,000 active; inhibition, % (tested at 7.5 µM); AID 1813; alpha-synuclein 5'UTR reporter, inhibitor activity; in the data active = inhibition above about 60%;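 note: H4 neuroglioblastoma cells stably carrying SNCA 5'UTR luciferase fusion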
697 NFkB inh: inhibitors of the PMA/ionomycin-induced NF-kB reporter in 697 B cells. 697 B-cell NF-kB luciferase reporter, 16 h. AID 435022. 0.33% of 330,000 active. inhibition, % at 4 µM; in the data active = inhibition above about 35%
Jurkat NFkB inh: lowers PMA/ionomycin-induced NF-kB signal in Jurkat cells; 0.53% of 330,000 active; PMA/ionomycin-induced NF-kB luciferase reporter, luminescence; inhibition, % at 4 µM; AID 435003; in the data active = inhibition above about 50%
Mdm2 MdmX PPI: disrupts the human Mdm2-MdmX interaction; AID 485346; SaOS-2 split-luciferase Mdm2/MdmX complementation, luminescence; 3% of 330,000 active; inhibition, % at 8 µM; O15151+Q00987;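 active = inhibition of at least 50% at 8 µM in the primary screen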
VIM-2 inh: inhibitors of Pseudomonas aeruginosa VIM-2 metallo-beta-lactamase; AID 1527; 0.89% of 290,000 active; purified VIM-2, nitrocefin hydrolysis, epi-absorbance fluorescence; inhibition, % at 5.6 µM;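 active = inhibition above the mean of all tested compounds plus 3 SD, cutoff set per screening run, cut at about 7.5% in these data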;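 note: red hydrolysis product quenches plate fluorescence so inhibitors raise well fluorescence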
IMP-1 inh: blocks Pseudomonas aeruginosa IMP-1 metallo-beta-lactamase; 0.45% of 290,000 active; purified IMP-1, nitrocefin hydrolysis, epi-absorbance fluorescence; inhibition, % at 5.6 µM;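 active = inhibition above the mean plus 3 SD of all compounds in the same screening run, cut at about 4.5% in these data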
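system = purified recombinant IMP-1 beta-lactamase | amount = 0.2 nM IMP-1, as dispensed | medium = HEPES buffer pH 7.1 with ZnSO4 and Brij 35 | times = 25 °C, 15 min preincubation, 25 min reaction | detection = plate fluorescence quenching by hydrolysis product, ex 480/em 530 nm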
Jurkat NFkB conf: inhibitors of the PMA/ionomycin-induced NF-kB reporter in Jurkat cells, retest; shares compounds with Jurkat NFkB inh; Jurkat NF-kB luciferase, 16 h; inhibition, % at 4 µM; 27% of 2,700 active; AID 435020;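 active = inhibition reaching about 45% at 4 µM in either replicate, limit read from the data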
697 NFkB conf: inhibitors of the PMA/ionomycin-induced NF-kB reporter in 697 B cells, retest; shares compounds with 697 NFkB inh; 697 B-cell NF-kB luciferase, 16 h; inhibition, % at 4 µM; 35% of 2,000 active; AID 449746; in the data active = inhibition mostly above about 28%, no sharp cut-off; inactive = mostly below about 22%
Mdm2 MdmX conf: confirmation of human Mdm2/MdmX interaction inhibitors. 55% of 10,000 active. AID 489028. Mdm2-MdmX binding, luminescent assay. shares compounds with Mdm2 MdmX PPI. inhibition, % at 8 µM; in the data active = inhibition above about 40%
Full FLuc ctr: counter-screen for Mdm2/MdmX inhibitors: full-length luciferase | shares compounds with Mdm2 MdmX PPI | SaOS-2 full-length luciferase counterscreen, luminescence | inhibition, % at 8 µM | 77% of 6,200 active | AID 504607;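 active = mean inhibition at 8 µM reaching about 37%, which flags the compound as non-specific, limit read from the data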;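 note: p53-null SaOS-2 cells with luciferase driven by a doxycycline-inducible promoter; compound on cells about two nights before reading with doxycycline added after day one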
Each line names hits and unclear results; the compound was inactive in the other large screens (follow-up assays come after a bar, where shown).

Cc1c(C(=O)OCc2ccccc2)[nH]c2c1C(=O)CC(c1ccco1)C2 (configuration not stated)	Jurkat NFkB inh 62.6, Mdm2 MdmX PPI 67.3 | Jurkat NFkB conf inactive | Mdm2 MdmX conf 63.0 | Full FLuc ctr 80.8
COc1ccccc1C(=O)Nc1ccnn1C1CCN(Cc2ccccc2OCCO)CC1	none
CC(=O)N(C)C1=C(N2CCOCC2)C(=O)c2ccccc2C1=O	aSyn UTR inh 76, Jurkat NFkB inh 87, Mdm2 MdmX PPI 82 | Jurkat NFkB conf 79 | Mdm2 MdmX conf 86 | Full FLuc ctr 48
Cc1nn(-c2ccc(N3CCCCC3)nn2)c(C)c1CCC(=O)Nc1cc(F)ccc1F	none
O=C1CC(c2cc(F)ccc2F)c2cc3c(cc2N1)CCC3 (configuration not stated)	Jurkat NFkB inh 71.1, Mdm2 MdmX PPI 51.8 | Jurkat NFkB conf 51.7 | Mdm2 MdmX conf 52.1 | Full FLuc ctr 71.9
COc1ccc2[nH]c(=O)c(CN(Cc3cccnc3)Cc3nnnn3CC3CCCO3)cc2c1 (configuration not stated)	none
COc1ccc2nc(-c3cccc(N)c3)[nH]c2c1	none
CN(C)c1ccc(-c2n(C)c3ccccc3[n+]2C)cc1	697 NFkB inh 42, Jurkat NFkB inh 76 | Jurkat NFkB conf 60 | 697 NFkB conf 57
NC(=S)N/N=C/c1cccc(O)c1O	none
CC1=NNC(=O)C1Cc1ccccc1C (configuration not stated)	none
COc1ccc(CCN2CC(C(=O)Nc3ccc(S(C)(=O)=O)cc3)CC2=O)cc1OC (configuration not stated)	none (no result: VIM-2 inh, IMP-1 inh)
COc1ccccc1Nc1c2c(nc3ccccc13)CCC2	Jurkat NFkB inh 52, Mdm2 MdmX PPI 56, VIM-2 inh 9.4 | Jurkat NFkB conf inactive | Mdm2 MdmX conf 53 | Full FLuc ctr 58
Cc1ccccc1C(=O)N1CCCC(N2CCN(Cc3ccc4c(c3)OCO4)CC2)C1 (configuration not stated)	none
Cc1cc2nc(-c3ccc(NC(=O)C(C)C)cc3)oc2cc1C	none | Jurkat NFkB conf inactive | 697 NFkB conf inactive
CCNC1=C(Cl)C(=O)c2ccccc2C1=O	none
O=C(O)c1ccc2nc(-c3ccccc3)sc2c1	none
CC(Oc1ccccc1)C(=O)Nc1ccc(C(N)=O)cc1 (configuration not stated)	none
Cc1cc(NCCCN2CCOCC2)n2ncc(-c3ccccc3)c2n1	none
Cc1ccc(Sc2c(O)c3ccccc3n(C)c2=O)cc1	none (no result: 697 NFkB inh, Jurkat NFkB inh, Mdm2 MdmX PPI)
O=C(CCc1ccc(O)cc1)c1c(O)cc(O)cc1O	none (no result: VIM-2 inh, IMP-1 inh)
Cc1cccc(N2CCN(Cc3cn(C)nc3-c3ccccc3F)CC2)n1	Jurkat NFkB inh 54, Mdm2 MdmX PPI 55 | Jurkat NFkB conf inactive | Mdm2 MdmX conf 70 | Full FLuc ctr 49
C/C(=N\NC(=O)c1cc(C)nc2ccccc12)c1ccccn1	Jurkat NFkB inh 95, Mdm2 MdmX PPI 76 (no result: aSyn UTR inh, VIM-2 inh, IMP-1 inh) | Jurkat NFkB conf 45 | Mdm2 MdmX conf 67 | Full FLuc ctr 36
O=C(N/N=C/c1ccc(Sc2nc3ccccc3s2)c([N+](=O)[O-])c1)c1ccccn1	Jurkat NFkB inh 68.9, Mdm2 MdmX PPI 73.6 | Jurkat NFkB conf inactive | Mdm2 MdmX conf 52.5 | Full FLuc ctr 55.3
O=C(Cc1ccccc1)NC(=S)Nc1cc(C(F)(F)F)ccc1Cl	none
O=C(CN1CCN(S(=O)(=O)c2ccc(F)cc2)CC1)NCC1(N2CCOCC2)CCCCC1	none (no result: aSyn UTR inh, VIM-2 inh, IMP-1 inh)
CCCCCCCCCCCCCCCC[n+]1ccc(/C=N/O)cc1	Jurkat NFkB inh 79.6, Mdm2 MdmX PPI 96.5 (no result: aSyn UTR inh) | Jurkat NFkB conf 54.3 | Mdm2 MdmX conf 100.0 | Full FLuc ctr inactive
C[C@H](NC(=O)COc1ccc(Cl)cc1)C(=O)N1CCC2(CC1)NCCc1[nH]cnc12	none
Cc1cccn2c(=O)c3cc(C(=O)NCCc4ccccc4)sc3nc12	none
CCn1c(SCc2c(Cl)cccc2Cl)nc2nc3c(cc2c1=O)CCCC3	Jurkat NFkB inh 55, Mdm2 MdmX PPI 64 (no result: VIM-2 inh, IMP-1 inh) | Jurkat NFkB conf inactive | Mdm2 MdmX conf 63 | Full FLuc ctr inactive
CS(=O)(=O)N(CC(=O)NC1CCCCC1)Cc1ccc(F)cc1	none
O=C(CCc1ccccc1)NCC(c1ccco1)N1CCc2ccccc21 (configuration not stated)	Jurkat NFkB inh 58.9, Mdm2 MdmX PPI 52.9 (no result: VIM-2 inh, IMP-1 inh) | Jurkat NFkB conf inactive | Mdm2 MdmX conf 75.9 | Full FLuc ctr 65.7
CCc1ccc(CCC(=O)Nc2ncc(Cc3ccccc3Cl)s2)o1	Jurkat NFkB inh 66.1, Mdm2 MdmX PPI 66.4 | Jurkat NFkB conf inactive | Mdm2 MdmX conf 51.3 | Full FLuc ctr 79.6
CN(C)Cc1nc2ccccc2c(=O)n1Cc1nc(-c2cccc([N+](=O)[O-])c2)cs1	none
COC(=O)c1[nH]c2c(c1C)C(=O)CC(c1cccs1)C2 (configuration not stated)	aSyn UTR inh 84.6, Jurkat NFkB inh 55.9, Mdm2 MdmX PPI 60.3 | Jurkat NFkB conf 53.8 | Mdm2 MdmX conf 58.0 | Full FLuc ctr 73.6
COc1ccc(CCC(=O)OCC(=O)Nc2sccc2C#N)cc1	none (no result: aSyn UTR inh, VIM-2 inh, IMP-1 inh)
CN(C(=O)CSc1nc(-c2cccs2)nc2ccccc12)C1CCS(=O)(=O)C1 (configuration not stated)	none (no result: aSyn UTR inh, VIM-2 inh, IMP-1 inh)
O=C1CC(c2cccc(Br)c2)c2cc3c(cc2N1)CCC3 (configuration not stated)	Jurkat NFkB inh 54.0, Mdm2 MdmX PPI 67.0 | Jurkat NFkB conf inactive | Mdm2 MdmX conf 41.9 | Full FLuc ctr 67.9
COc1cccc(/C=N/Nc2ncnc3c2ncn3Cc2ccccc2)c1O	aSyn UTR inh 102, Jurkat NFkB inh 63, Mdm2 MdmX PPI 82 | Jurkat NFkB conf 67 | Mdm2 MdmX conf 82 | Full FLuc ctr 63
